Laboratory results taken from ChEMBL document CHEMBL1153758, “Synthesis and anti-osteoporotic evaluation of certain 3-amino-2-hydroxypropoxyisoflavone derivatives” (Eur J Med Chem, 2009).
Calls of active or inactive are those of the source. The rule behind the calls is not given here.

Assays:
RAW264.7 [1] = assay: Antiosteoporotic activity in mouse RAW264.7 cells assessed as inhibition of RANKL-stimulated osteoclastogenesis by TRAP assay; assay type: functional, cell-based; details: for EC50: read-out: ED50 (the source's name)
Method in brief: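 RAW 264.7 cells were seeded at 10^3 cells per well with 100 ng/mL RANKL and cultured 5 days at 37 °C in 5% CO2, with fresh RANKL-containing medium added on day 3. TRAP activity was read as conversion of 4 mmol/L α-naphthyl phosphate to α-naphthol in the presence of 2 mol/L L-tartrate, by absorbance at 405 nm.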

[2] = Cytotoxicity against human ADSC at 10 uM after 3 days by MTT assay; details: 72 h
Method in brief: (§1)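 Compounds came from 10 mM DMSO stocks, diluted fresh in medium to a final 10 µM (0.1% DMSO), with vehicle-matched DMSO controls. After treatment, MTT ([…] in PBS) was added for 4 h. Formazan was then dissolved in DMSO for 0.5 h and read at 570 nm, expressed as % of control.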

MADS = assay: Osteogenic effect on human MADS cells assessed as extracellular matrix calcification at 10 uM after 13 days by using alizarin red S dye; assay type: functional, cell-based
Method in brief: (§2)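 Cells were induced in osteo-induction medium (low-glucose DMEM, 10% FBS, 0.1 µM dexamethasone, 10 mM β-glycerophosphate, 100 µM L-ascorbic 2-phosphate) for 7–14 days. Compounds were added at a final 10 µM from 10 mM DMSO stocks (0.1% DMSO), with DMSO-matched controls.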

RAW264.7 [3] = assay: Cytotoxicity against mouse RAW264.7 cells at 10 uM after 3 days by MTT assay; assay type: cell-based; details: raw264.7, 72 h; method in brief: as §1
MC3T3-E1 = assay: Osteogenic effect on mouse MC3T3-E1 cells assessed as extracellular matrix calcification at 10 uM after 12 days by using alizarin red S dye; assay type: functional, cell-based; method in brief: as §2
[4] = Cytotoxicity against mouse D1 cells at 10 uM after 3 days by MTT assay; assay type: cell-based; details: d1, 72 h; method in brief: as §1
[5] = tested on: adipose-derived stem cells (Homo sapiens); assay: Cytotoxicity against human adipose-derived stem cells assessed as decrease in cell viability; details: hADSC
D1 = assay: Osteogenic effect on mouse D1 cells assessed as extracellular matrix calcification at 10 uM after 7 days by using alizarin red S dye; assay type: functional, cell-based; method in brief: as §2
[6] = Selectivity ratio for osteogenic effect of 3-(3,4-dimethoxyphenyl)-7-(oxiran-2-ylmethoxy)-4H-chromen-4-one on MC3T3-E1 cells to osteogenic effect of ipriflavone on MC3T3-E1 cells; assay type: functional, Mus musculus
[7] = Selectivity ratio for osteogenic effect of 3-(4-(3-(cyclohexylamino)-2-hydroxypropoxy)phenyl)-7-methoxy-4H-chromen-4-one on MC3T3-E1 cells to osteogenic effect of ipriflavone on MC3T3-E1 cells; assay type: functional, Mus musculus

**Q.** For O=c1cc(-c2ccccc2)oc2cc(O)c(O)c(O)c12 [BAICALEIN], which IC50 (RAW264.7 [1]) is on record?
**A.** 13 µM

**Q.** With CC(C)Oc1ccc2c(=O)c(-c3ccccc3)coc2c1 [IPRIFLAVONE] as the compound, how does the Activity [2] read?
**A.** Non-toxic

**Q.** What about the Activity (MADS) of the same compound?
**A.** Active

**Q.** Which IC50 (RAW264.7 [1]) does the source give for COc1ccc2c(=O)c(-c3ccc(OCC4CO4)cc3)coc2c1 (stereo not given) here?
**A.** 6.39 µM

**Q.** For COc1ccc(-c2coc3cc(OCC4CO4)ccc3c2=O)cc1OC (stereo not given), which Activity (RAW264.7 [3]) is on record?
**A.** Non-toxic

**Q.** And the IC50 (RAW264.7 [1])?
**A.** 0.56 µM

**Q.** And the EC50 (RAW264.7 [1])?
**A.** 0.56 µM

**Q.** And the Activity (MC3T3-E1)?
**A.** Active

**Q.** And the Activity [4]?
**A.** Non-toxic

**Q.** And the Activity (MADS)?
**A.** Active

**Q.** What about the Activity [5] of the same compound?
**A.** 60%

**Q.** And the Activity (D1)?
**A.** Active

**Q.** And the Selectivity ratio [6]?
**A.** 10

**Q.** For COc1ccc2c(=O)c(-c3ccc(OCC(O)CNC4CCCCC4)cc3)coc2c1 (stereo not given), which Activity (RAW264.7 [3]) is on record?
**A.** Non-toxic

**Q.** And the Selectivity ratio [7]?
**A.** 10

**Q.** What about the EC50 (RAW264.7 [1]) of the same compound?
**A.** 2.28 µM

**Q.** What about the Activity (MC3T3-E1) of the same compound?
**A.** Active

**Q.** What about the Activity [4] of the same compound?
**A.** Non-toxic

**Q.** What about the Activity [2] of the same compound?
**A.** Non-toxic

**Q.** And the Activity (MADS)?
**A.** Active

**Q.** And the Activity (D1)?
**A.** Active

**Q.** Which IC50 (RAW264.7 [1]) does the source give for COc1ccc2c(=O)c(-c3ccc(OCC(O)CNC4CC4)cc3)coc2c1 (stereo not given) here?
**A.** 4.85 µM

**Q.** Which IC50 (RAW264.7 [1]) does the source give for COc1ccc(-c2coc3cc(OCC(O)CNC4CCCCC4)ccc3c2=O)cc1OC (stereo not given) here?
**A.** 4.17 µM

**Q.** Which Activity [2] does the source give for O=C(c1ccc(OCCN2CCCCC2)cc1)c1c(-c2ccc(O)cc2)sc2cc(O)ccc12 [RALOXIFENE] here?
**A.** Non-toxic

**Q.** And the Activity (MADS)?
**A.** Active
